ChEMBL document CHEMBL4402601, “Discovery of a Silicon-Containing Pan-Genotype Hepatitis C Virus NS5A Inhibitor” (J Med Chem, 2020)

Assays:
[1] = AUClast in mouse at 10 mg/kg, po by UPLC-MS/MS analysis; format: ADME, organism-based; conditions: in vivo
Outline: (§1)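 Overnight-fasted mice given a single 10 mg/kg oral dose in 2:2:96 (v/v) alcohol : Tween 80 : glucose injection. Plasma levels by UPLC-MS/MS. Bioavailability derived against a 2 mg/kg iv arm using the same formulation diluted 2.5 times with 10% glucose injection.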

[2] = Drug distribution in rat plasma at 10 mg/kg, po incubated for 8 hrs by UPLC-MS/MS analysis; format: ADME, organism-based
Outline: (§2)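 Oral dosing in mice and rats; compound measured in plasma and liver by UPLC-MS/MS at each time point, n = 3 (mean ± SD). LPR is mean liver concentration divided by mean plasma concentration.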

[3] = Ratio of drug distribution in rat liver to drug distribution in rat plasma measured after 0.5 hrs by UPLC-MS/MS analysis; format: ADME, cell-free; outline: as §2
[4] = AUC (0 to 48 hrs) in dog at 5 mg/kg, po by UPLC-MS/MS analysis; format: ADME, organism-based, Canis lupus familiaris; parameters: time < 48 hr, dose 5 mg/kg, route oral; conditions: in vivo
Hepatitis C virus [5] = assay: Antiviral activity against Hepatitis C virus subtype 1a H77 subgenomic replicon expressing NS5A Y93C mutant infected in human HuH7 cells assessed as reduction in viral replication incubated for 3 days by luciferase reporter gene assay; format: functional, organism-based, Hepacivirus hominis; conditions: subtype 1a H77, Huh-7, 72 h
Outline: (§3)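 NS5A resistance-associated variants introduced into GT1a-H77 or GT1b-Con1 replicons. In transient assays, each variant replicon was electroporated into a Huh-7-derived cell line. Inhibition measured as drop in luciferase signal. Percent inhibition computed per concentration; EC50 from 4-parameter logistic nonlinear fit. Fold resistance is variant EC50 relative to the matching reference replicon.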

[6] = Half life in dog at 5 mg/kg, po by UPLC-MS/MS analysis; format: ADME, organism-based, Canis lupus familiaris; conditions: in vivo
[7] = Metabolic stability in rat liver microsomes assessed as compound remaining at 1 uM incubated for 60 mins by UPLC-MS/MS analysis; format: ADME, Microsome; conditions: read-out: Stability
Outline: (§4)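 Pooled mouse, rat or human liver microsomes (0.5 mg/mL) with 1 μM compound, 1 mM NADPH, 5 mM MgCl₂ and 100 mM potassium phosphate pH 7.4. Pre-incubated 5 min at 37 °C, started with NADPH, then run 60 min at 37 °C. Quenched with ice-cold acetonitrile containing internal standard; parent remaining measured by UPLC-MS/MS.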

Hepatitis C virus [8] = assay: Antiviral activity against Hepatitis C virus subtype 1b Con1 subgenomic replicon expressing NS5A infected in human HuH7 cells assessed as reduction in viral replication incubated for 3 days by luciferase reporter gene assay; format: functional, organism-based, Hepacivirus hominis; conditions: subtype 1b Con1, Huh-7, 72 h
Outline: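 HCV replicon cell assay; inhibition of replication read as decrease in luciferase signal. Percent inhibition computed at each compound concentration; EC50 (pM) from nonlinear regression fit to a 4-parameter logistic equation. Values are means of triplicate wells, with each experiment run at least twice.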

Hepatitis C virus [9] = assay: Antiviral activity against Hepatitis C virus subtype 1a H77 subgenomic replicon expressing NS5A Q30E mutant infected in human HuH7 cells assessed as reduction in viral replication incubated for 3 days by luciferase reporter gene assay; format: functional, organism-based, Hepacivirus hominis; conditions: subtype 1a H77, Huh-7, 72 h; outline: as §3
[10] = Oral bioavailability in mouse at 10 mg/kg by UPLC-MS/MS analysis; format: ADME, organism-based; conditions: in vivo; outline: as §1
[11] = Cytotoxicity against human HuH7 cells assessed as reduction in cell viability incubated for 3 days by luciferase reporter gene assay; format: cell-based, Huh-7
Hepatitis C virus [12] = assay: Antiviral activity against Hepatitis C virus subtype 1a H77 subgenomic replicon expressing NS5A M28T mutant infected in human HuH7 cells assessed as reduction in viral replication incubated for 3 days by luciferase reporter gene assay; format: functional, organism-based, Hepacivirus hominis; conditions: subtype 1a H77, Huh-7, 72 h; outline: as §3
Hepatitis C virus [13] = assay: Resistance index, ratio of EC50 for Hepatitis C virus subtype 1a H77 subgenomic replicon expressing NS5A L31M mutant infected in human HuH7 cells to EC50 for Hepatitis C virus subtype 1a H77 subgenomic replicon expressing NS5A infected in human HuH7 cells; format: functional, Hepacivirus hominis; outline: as §3
[14] = Toxicity in mouse assessed as effect on hepatological parameters at 300 mg/kg, po administered for 14 days and measured on day 14; format: organism-based; conditions: in vivo, 336 h
Outline: (§5)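 Mice randomised after acclimation into two groups of 5 males and 5 females. Compound at 300 mg/kg or vehicle alone given once daily by oral gavage for 14 days. Clinical signs observed daily. Body weight and food intake recorded on day 1, then twice weekly. Animals killed after the 14th dose.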

Hepatitis C virus [15] = assay: Antiviral activity against Hepatitis C virus subtype 2a subgenomic replicon expressing NS5A infected in human HuH7 cells assessed as reduction in viral replication incubated for 3 days by luciferase reporter gene assay; format: functional, organism-based, Hepacivirus hominis; conditions: Huh-7, 72 h
[16] = Toxicity in mouse assessed as increase in cholesterol level at 300 mg/kg, po administered for 14 days and measured on day 14; format: organism-based; conditions: in vivo, 336 h; outline: as §5
[17] = Toxicity in mouse assessed as abnormality on organs at 300 mg/kg, po administered for 14 days and measured on day 14; format: organism-based; conditions: in vivo, 336 h; outline: as §5
[18] = Metabolic stability in human liver microsomes assessed as compound remaining at 1 uM incubated for 60 mins by UPLC-MS/MS analysis; format: ADME, Microsome; conditions: read-out: Stability; outline: as §4
[19] = Half life in mouse at 2 mg/kg, iv by UPLC-MS/MS analysis; format: ADME, organism-based; conditions: in vivo
Outline: (§6)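 Overnight-fasted mice dosed iv once at 2 mg/kg. Vehicle was 2:2:96 (v/v) alcohol : Tween 80 : glucose injection diluted 2.5 times with 10% glucose injection. Plasma concentration measured by UPLC-MS/MS.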

[20] = Drug distribution in mouse liver at 10 mg/kg, po incubated for 3 hrs by UPLC-MS/MS analysis; format: ADME, organism-based; conditions: read-out: Drug uptake; outline: as §2
Hepatitis C virus [21] = assay: Antiviral activity against Hepatitis C virus subtype 1a H77 subgenomic replicon expressing NS5A L31M mutant infected in human HuH7 cells assessed as reduction in viral replication incubated for 3 days by luciferase reporter gene assay; format: functional, organism-based, Hepacivirus hominis; conditions: subtype 1a H77, Huh-7, 72 h; outline: as §3
[22] = Tmax in mouse at 10 mg/kg, po by UPLC-MS/MS analysis; format: ADME, organism-based; conditions: in vivo
Outline: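 Mice fasted overnight, given a single 10 mg/kg oral dose in 2:2:96 (v/v) alcohol:Tween 80:glucose injection. Plasma concentrations measured by UPLC-MS/MS.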

Hepatitis C virus [23] = assay: Antiviral activity against Hepatitis C virus subtype 5a subgenomic replicon expressing NS5A infected in human HuH7 cells assessed as reduction in viral replication incubated for 3 days by luciferase reporter gene assay; format: functional, organism-based, Hepacivirus hominis; conditions: Huh-7, 72 h
[24] = Tmax in dog at 5 mg/kg, po by UPLC-MS/MS analysis; format: ADME, organism-based, Canis lupus familiaris; conditions: in vivo
[25] = Drug distribution in mouse plasma at 10 mg/kg, po incubated for 0.5 hrs by UPLC-MS/MS analysis; format: ADME, organism-based; outline: as §2
Hepatitis C virus [26] = assay: Resistance index, ratio of EC50 for Hepatitis C virus subtype 1a H77 subgenomic replicon expressing NS5A Y93C mutant infected in human HuH7 cells to EC50 for Hepatitis C virus subtype 1a H77 subgenomic replicon expressing NS5A infected in human HuH7 cells; format: functional, Hepacivirus hominis
[27] = Cmax in mouse at 10 mg/kg, po by UPLC-MS/MS analysis; format: ADME, organism-based; parameters: dose 10 mg/kg, route oral; conditions: in vivo; outline: as §1
[28] = Clearance in mouse plasma at 2 mg/kg, iv by UPLC-MS/MS analysis; format: ADME, organism-based; outline: as §6
[29] = AUClast in mouse at 2 mg/kg, iv by UPLC-MS/MS analysis; format: ADME, organism-based; conditions: in vivo; outline: as §6
Hepatitis C virus [30] = assay: Resistance index, ratio of EC50 for Hepatitis C virus subtype 1a H77 subgenomic replicon expressing NS5A L31V mutant infected in human HuH7 cells to EC50 for Hepatitis C virus subtype 1a H77 subgenomic replicon expressing NS5A infected in human HuH7 cells; format: functional, Hepacivirus hominis

Question: With COC(=O)N[C@H](C(=O)N1CCC[C@H]1C(=O)Nc1ccc([C@@H]2CC[C@@H](c3ccc(NC(=O)[C@@H]4CCCN4C(=O)[C@@H](NC(=O)OC)[C@@H](C)OC)cc3)N2c2cc(F)c(N3CC[Si](C)(C)CC3)c(F)c2)cc1)[C@@H](C)OC as the compound, how does the AUClast [1] read?
Answer: 6446 ng/hr.ml

Question: And the concentration at 8 h [2]?
Answer: 16.4 ng/mL

Question: What about the Kp at 0.5 h [3] of the same compound?
Answer: 2.7

Question: What about the AUC [4] of the same compound?
Answer: 8020 ng·h/mL

Question: And the EC50 (Hepatitis C virus [5])?
Answer: > 0.25 nM

Question: And the half-life [6]?
Answer: 21.2 h

Question: What about the remaining at 1 h, 1 µM [7] of the same compound?
Answer: 76.3%

Question: What about the EC50 (Hepatitis C virus [8]) of the same compound?
Answer: 0.0017 nM

Question: And the EC50 (Hepatitis C virus [9])?
Answer: 0.216 nM

Question: And the bioavailability [10]?
Answer: 7.2%

Question: What about the CC50 at 72 h [11] of the same compound?
Answer: > 50000 nM

Question: What about the EC50 (Hepatitis C virus [12]) of the same compound?
Answer: 0.00237 nM

Question: What about the “Ratio EC50” value (Hepatitis C virus [13]) of the same compound?
Answer: 9.9

Question: What about the Activity [14] of the same compound?
Answer: Non-Toxic

Question: What about the EC50 (Hepatitis C virus [15]) of the same compound?
Answer: 0.00038 nM

Question: What about the Activity [16] of the same compound?
Answer: Non-Toxic

Question: What about the Activity [17] of the same compound?
Answer: Non-Toxic

Question: And the remaining at 1 h, 1 µM [18]?
Answer: 80.9%

Question: And the half-life [19]?
Answer: 12.2 h

Question: What about the concentration at 3 h [20] of the same compound?
Answer: 1580 ng/g

Question: And the EC50 (Hepatitis C virus [21])?
Answer: 0.0122 nM

Question: And the Tmax [22]?
Answer: 7.3 h

Question: What about the EC50 (Hepatitis C virus [23]) of the same compound?
Answer: 0.0016 nM

Question: And the Tmax [24]?
Answer: 5.3 h

Question: And the concentration at 0.5 h [25]?
Answer: 160 ng/mL

Question: And the “Ratio EC50” value (Hepatitis C virus [26])?
Answer: >203

Question: And the Cmax [27]?
Answer: 454 ng/mL

Question: And the clearance [28]?
Answer: 1.67 mL/min/kg

Question: What about the AUClast [29] of the same compound?
Answer: 17863 ng/hr.ml

Question: What about the “Ratio EC50” value (Hepatitis C virus [30]) of the same compound?
Answer: 23
